From ChEMBL document CHEMBL4689842, “EUbOPEN Chemogenomics Library wave 1” (2021)

Key:
U2OS = test: Multiplex assay against U2OS; type: toxicity, cell-based; settings: human
Method in brief: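 On a CQ1 microscope at 37°C and 5% CO2, live cells were imaged after compound addition. They had been stained at seeding with Hoechst33342, BioTracker Green Microtubule Cytoskeleton Dye, MitoTracker Red and Annexin V Alexa Fluor 680. CellPathfinder machine-learning gating assigned cells to Hoechst high-intensity objects or normal cells, normal cells to healthy, pyknosed or fragmented nuclei, and pyknosed cells to mitotic or apoptotic. Tubulin, mitochondrial-mass and membrane-permeability phenotypes are per cents of healthy-nucleus cells.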

Fibroblast = test: Incucyte cell viability with human fibroblast; type: toxicity, cell-based; settings: 10 µM, compound concentration 10 uM; further: filed as whole numbers so only -1 and 0 and 1 occur
[1] = 12 h, 1 µM, compound concentration 1 uM, replicate 1
[2] = 12 h, 1 µM, compound concentration 1 uM, replicate 2
[3] = 12 h, 10 µM, compound concentration 10 uM, replicate 1
[4] = 12 h, 10 µM, compound concentration 10 uM, replicate 2
[5] = 24 h, 1 µM, compound concentration 1 uM, replicate 1
[6] = 24 h, 1 µM, compound concentration 1 uM, replicate 2
[7] = 24 h, 10 µM, compound concentration 10 uM, replicate 1
[8] = 24 h, 10 µM, compound concentration 10 uM, replicate 2

## CN(C)CCOc1ccc(-c2nc(-c3ccncc3)c(-c3ccc4c(c3)CC/C4=N\O)[nH]2)cc1 [SB590885]
U2OS; [1]
  Population Apoptotic (%): 72%
  Population Fragmented Nuclei (%): 22%
  Population Healthy Nuclei (%): 42%
  Population Hoechst High Intensity Objects (%): 9%
  Population Membrane Permeable-Phenotype (%): 45%
  Population Mitochondria Different-Phenotype (%): 30%
  Population Mitotic Cells (%): 27%
  Population Normal (%): 90%
  Population Pyknosed Nuclei (%): 34%
  Population Tubulin-Different-Phenotype (%): 54%
  Total Cell Count: 200
U2OS; [2]
  Population Apoptotic (%): 88%
  Population Fragmented Nuclei (%): 41%
  Population Healthy Nuclei (%): 34%
  Population Hoechst High Intensity Objects (%): 15%
  Population Membrane Permeable-Phenotype (%): 38%
  Population Mitochondria Different-Phenotype (%): 28%
  Population Mitotic Cells (%): 11%
  Population Normal (%): 84%
  Population Pyknosed Nuclei (%): 23%
  Population Tubulin-Different-Phenotype (%): 51%
  Total Cell Count: 155
U2OS; [3]
  Population Apoptotic (%): 42%
  Population Fragmented Nuclei (%): 5%
  Population Hoechst High Intensity Objects (%): 3%
  Population Membrane Permeable-Phenotype (%): 11%
  Population Mitochondria Different-Phenotype (%): 23%
  Population Mitotic Cells (%): 57%
  Population Normal (%): 96%
  Population Pyknosed Nuclei (%): 7%
  Population Tubulin-Different-Phenotype (%): 26%
  Total Cell Count: 149
U2OS; [4]
  Population Apoptotic (%): 37%
  Population Fragmented Nuclei (%): 6%
  Population Healthy Nuclei (%): 87%
  Population Hoechst High Intensity Objects (%): 10%
  Population Membrane Permeable-Phenotype (%): 14%
  Population Mitochondria Different-Phenotype (%): 28%
  Population Mitotic Cells (%): 62%
  Population Normal (%): 89%
  Population Pyknosed Nuclei (%): 5%
  Population Tubulin-Different-Phenotype (%): 33%
  Total Cell Count: 78
U2OS; [5]
  Population Apoptotic (%): 85%
  Population Fragmented Nuclei (%): 15%
  Population Healthy Nuclei (%): 38%
  Population Hoechst High Intensity Objects (%): 19%
  Population Membrane Permeable-Phenotype (%): 34%
  Population Mitochondria Different-Phenotype (%): 34%
  Population Mitotic Cells (%): 14%
  Population Normal (%): 80%
  Population Pyknosed Nuclei (%): 45%
  Population Tubulin-Different-Phenotype (%): 37%
  Total Cell Count: 280
U2OS; [6]
  Population Apoptotic (%): 91%
  Population Fragmented Nuclei (%): 35%
  Population Healthy Nuclei (%): 25%
  Population Hoechst High Intensity Objects (%): 21%
  Population Membrane Permeable-Phenotype (%): 33%
  Population Mitochondria Different-Phenotype (%): 41%
  Population Mitotic Cells (%): 8%
  Population Normal (%): 78%
  Population Pyknosed Nuclei (%): 38%
  Population Tubulin-Different-Phenotype (%): 30%
  Total Cell Count: 196
U2OS; [7]
  Population Apoptotic (%): 44%
  Population Fragmented Nuclei (%): 5%
  Population Healthy Nuclei (%): 90%
  Population Hoechst High Intensity Objects (%): 2%
  Population Membrane Permeable-Phenotype (%): 12%
  Population Mitochondria Different-Phenotype (%): 21%
  Population Mitotic Cells (%): 55%
  Population Normal (%): 97%
  Population Pyknosed Nuclei (%): 3%
  Population Tubulin-Different-Phenotype (%): 30%
  Total Cell Count: 144
U2OS; [8]
  Population Apoptotic (%): 50%
  Population Fragmented Nuclei (%): 7%
  Population Healthy Nuclei (%): 89%
  Population Hoechst High Intensity Objects (%): 7%
  Population Membrane Permeable-Phenotype (%): 8%
  Population Mitochondria Different-Phenotype (%): 38%
  Population Mitotic Cells (%): 50%
  Population Normal (%): 92%
  Population Tubulin-Different-Phenotype (%): 37%
  Total Cell Count: 80
Fibroblast; 0 h, replicate number 1, timepoint 0 hours
  Growth Rate: 0
Fibroblast; 18 h, replicate number 2, timepoint 18 hours
  Growth Rate: 1
Fibroblast; 24 h, replicate number 1, timepoint 24 hours
  Growth Rate: 1
Fibroblast; 24 h, replicate number 2, timepoint 24 hours
  Growth Rate: 0
